From ChEMBL document CHEMBL1177711, “Novel quinolizidinyl derivatives as antiarrhythmic agents: 2. Further investigation” (J Med Chem, 2010)
One block for each molecule: values may come before it.

What was measured:
[1] = Negative inotropic activity against potassium-induced contraction in guinea pig left atrium assessed as decrease in developed tension; assay type: functional, tissue-based; details: Cavia porcellus, Cardiac atrium
Aorta [2] = assay: Vasorelaxant activity in potassium depolarized guinea pig aortic strip assessed as inhibition of calcium-induced contraction at 50 uM; assay type: functional; details: Cavia porcellus
[3] = Negative chronotropic activity against potassium-induced contraction in guinea pig left atrium assessed as decrease atrial rate at 10 uM relative to control; assay type: functional, Cavia porcellus, Cardiac atrium; parameters: scale not given: the % may be the effect or the level left
[4] = Antiarrhythmic activity in sinusoidal alternating current-induced guinea pig left atrium assessed as increase in current strength at which extra beats occur at 10 uM measured every 30 mins; assay type: functional, Cavia porcellus, Cardiac atrium
How it was run: (§1)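 Isolated guinea pig left atria, electrically driven at 1 Hz, were exposed to sinusoidal alternating current to induce arrhythmia. The read-out was the rise in the ac-arrhythmia threshold over concentrations up to 100 μM.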

[5] = Negative inotropic activity against potassium-induced contraction in guinea pig left atrium assessed as decrease in developed tension at 1 uM relative to control; assay type: functional, Cavia porcellus, Cardiac atrium; parameters: scale not given: the % may be the effect or the level left
[6] = Negative inotropic activity against potassium-induced contraction in guinea pig left atrium assessed as decrease in developed tension at 50 uM relative to control; assay type: functional, Cavia porcellus, Cardiac atrium; parameters: scale not given: the % may be the effect or the level left
[7] = Antiarrhythmic activity in sinusoidal alternating current-induced guinea pig left atrium assessed as increase in current strength at which extra beats occur at 0.5 uM measured every 30 mins; assay type: functional, Cavia porcellus, Cardiac atrium; how it was run: as §1
Aorta [8] = assay: Vasorelaxant activity in potassium depolarized guinea pig aortic strip assessed as inhibition of calcium-induced contraction at 100 uM; assay type: functional; details: Cavia porcellus
[9] = Negative chronotropic activity against potassium-induced contraction in guinea pig left atrium assessed as decrease atrial rate at 100 uM relative to control; assay type: functional, Cavia porcellus, Cardiac atrium; parameters: scale not given: the % may be the effect or the level left
[10] = Negative inotropic activity against potassium-induced contraction in guinea pig left atrium assessed as decrease in developed tension at 10 uM relative to control; assay type: functional, Cavia porcellus, Cardiac atrium; parameters: scale not given: the % may be the effect or the level left
[11] = Antiarrhythmic activity in sinusoidal alternating current-induced guinea pig left atrium assessed as increase in current strength at which extra beats occur at 5 uM measured every 30 mins; assay type: functional, Cavia porcellus, Cardiac atrium; how it was run: as §1
[12] = Antiarrhythmic activity in sinusoidal alternating current-induced guinea pig left atrium assessed as increase in current strength at which extra beats occur measured every 30 mins; assay type: functional, tissue-based; details: Cavia porcellus, Cardiac atrium, 0.5 h; how it was run: as §1
[13] = Negative inotropic activity against potassium-induced contraction in guinea pig left atrium assessed as decrease in developed tension at 0.5 uM relative to control; assay type: functional, Cavia porcellus, Cardiac atrium; parameters: scale not given: the % may be the effect or the level left
[14] = […] chronotropic activity against potassium-induced contraction in guinea pig left atrium assessed as decrease atrial rate at 100 uM relative to control; assay type: functional, Cavia porcellus, Cardiac atrium; parameters: scale not given: the % may be the effect or the level left
[15] = Cardioprotective effect in Langendorff perfused guinea pig spontaneously beating […] assessed as atrioventicular conduction time at 10 uM (RVb = 50 to 55 +/- 1 to 4 ms); assay type: functional; details: Cavia porcellus
How it was run: (§2)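 Whole guinea pig hearts were Langendorff-perfused and their ECG recorded at graded concentrations. Intervals read were PR (atrioventricular conduction time), QT (ventricular action potential duration) and QRS (intraventricular conduction time).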

[16] = Cardioprotective effect in Langendorff perfused guinea pig spontaneously beating […] assessed as intraventicular conduction time at 0.01 uM (RVb = 19 to 24 +/- 1 to 2 ms); assay type: functional; details: Cavia porcellus; how it was run: as §2
[17] = Cardioprotective effect in Langendorff perfused guinea pig spontaneously beating […] assessed as atrioventicular conduction time at 0.1 uM (RVb = 50 to 55 +/- 1 to 4 ms); assay type: functional; details: Cavia porcellus; how it was run: as §2
Heart [18] = assay: Cardioprotective effect in Langendorff perfused guinea pig spontaneously beating […] assessed as heart rat at 10 uM (RVb = 175 to 190 +/- 5 to 11 bpm); assay type: functional, Cavia porcellus
[19] = Cardioprotective effect in Langendorff perfused guinea pig spontaneously beating […] assessed as atrioventicular conduction time at 0.001 uM (RVb = 50 to 55 +/- 1 to 4 ms); assay type: functional; details: Cavia porcellus; how it was run: as §2
[20] = Negative chronotropic activity against potassium-induced contraction in guinea pig left atrium assessed as decrease atrial rate at 50 uM relative to control; assay type: functional, Cavia porcellus, Cardiac atrium; parameters: scale not given: the % may be the effect or the level left
[21] = Cardioprotective effect in Langendorff perfused guinea pig spontaneously beating […] assessed as intraventicular conduction time at 0.001 uM (RVb = 19 to 24 +/- 1 to 2 ms); assay type: functional; details: Cavia porcellus; how it was run: as §2
[22] = Cardioprotective effect in Langendorff perfused guinea pig spontaneously beating […] assessed as intraventicular conduction time at 0.1 uM (RVb = 19 to 24 +/- 1 to 2 ms); assay type: functional; details: Cavia porcellus; how it was run: as §2
[23] = Cardioprotective effect in Langendorff perfused guinea pig spontaneously beating […] assessed as atrioventicular conduction time at 0.01 uM (RVb = 50 to 55 +/- 1 to 4 ms); assay type: functional; details: Cavia porcellus; how it was run: as §2
Heart [24] = assay: Cardioprotective effect in Langendorff perfused guinea pig spontaneously beating […] assessed as heart rat at 0.01 uM (RVb = 175 to 190 +/- 5 to 11 bpm); assay type: functional, Cavia porcellus
[25] = Negative chronotropic activity against potassium-induced contraction in guinea pig left atrium assessed as decrease atrial rate; assay type: functional, tissue-based; details: Cavia porcellus, Cardiac atrium
[26] = Cardioprotective effect in Langendorff perfused guinea pig spontaneously beating […] assessed as duration of ventricular action potential at 10 uM (RVb = 140 to 161 +/- 2 to 8 ms); assay type: functional, Cavia porcellus, Cardiac ventricle; how it was run: as §2
[27] = Cardioprotective effect in Langendorff perfused guinea pig spontaneously beating […] assessed as duration of ventricular action potential at 1 uM (RVb = 140 to 161 +/- 2 to 8 ms); assay type: functional, Cavia porcellus, Cardiac ventricle; how it was run: as §2
[28] = Cardioprotective effect in Langendorff perfused guinea pig spontaneously beating […] assessed as intraventicular conduction time at 10 uM (RVb = 19 to 24 +/- 1 to 2 ms); assay type: functional; details: Cavia porcellus; how it was run: as §2
Heart [29] = assay: Cardioprotective effect in Langendorff perfused guinea pig spontaneously beating […] assessed as heart rat at 1 uM (RVb = 175 to 190 +/- 5 to 11 bpm); assay type: functional, Cavia porcellus
[30] = Cardioprotective effect in Langendorff perfused guinea pig spontaneously beating […] assessed as duration of ventricular action potential at 0.001 uM (RVb = 140 to 161 +/- 2 to 8 ms); assay type: functional, Cavia porcellus, Cardiac ventricle; how it was run: as §2
[31] = Cardioprotective effect in Langendorff perfused guinea pig spontaneously beating […] assessed as intraventicular conduction time at 1 uM (RVb = 19 to 24 +/- 1 to 2 ms); assay type: functional; details: Cavia porcellus; how it was run: as §2
[32] = Antiarrhythmic activity in sinusoidal alternating current-induced guinea pig left atrium assessed as increase in current strength at which extra beats occur at 100 uM measured every 30 mins; assay type: functional, Cavia porcellus, Cardiac atrium; how it was run: as §1
[33] = Cardioprotective effect in Langendorff perfused guinea pig spontaneously beating […] assessed as duration of ventricular action potential at 0.1 uM (RVb = 140 to 161 +/- 2 to 8 ms); assay type: functional, Cavia porcellus, Cardiac ventricle; how it was run: as §2
Heart [34] = assay: Cardioprotective effect in Langendorff perfused guinea pig spontaneously beating […] assessed as heart rat at 0.1 uM (RVb = 175 to 190 +/- 5 to 11 bpm); assay type: functional, Cavia porcellus
[35] = Ratio of compound to auinidine for antiarrhythmic activity in sinusoidal alternating current-induced guinea pig left atrium; assay type: functional, Cavia porcellus, Cardiac atrium
How it was run: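 The antiarrhythmic EC50 was taken from the ac-arrhythmia threshold rise in 1 Hz-driven guinea pig left atria, using probit analysis.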

[36] = Cardioprotective effect in Langendorff perfused guinea pig spontaneously beating […] assessed as duration of ventricular action potential at 0.01 uM (RVb = 140 to 161 +/- 2 to 8 ms); assay type: functional, Cavia porcellus, Cardiac ventricle; how it was run: as §2
Heart [37] = assay: Cardioprotective effect in Langendorff perfused guinea pig spontaneously beating […] assessed as heart rat at 0.001 uM (RVb = 175 to 190 +/- 5 to 11 bpm); assay type: functional, Cavia porcellus
[38] = Cardioprotective effect in Langendorff perfused guinea pig spontaneously beating […] assessed as atrioventicular conduction time at 1 uM (RVb = 50 to 55 +/- 1 to 4 ms); assay type: functional; details: Cavia porcellus; how it was run: as §2
[39] = Negative inotropic activity against potassium-induced contraction in guinea pig left atrium assessed as decrease in developed tension at 5 uM relative to control; assay type: functional, Cavia porcellus, Cardiac atrium; parameters: scale not given: the % may be the effect or the level left
[40] = Antiarrhythmic activity in sinusoidal alternating current-induced guinea pig left atrium assessed as increase in current strength at which extra beats occur at 1 uM measured every 30 mins; assay type: functional, Cavia porcellus, Cardiac atrium; how it was run: as §1

EC50 [1]: 23 nM
Structure (SMILES): Cc1cccc(C)c1NC[C@@H]1CCCN2CCCC[C@H]12
inhibition at 50 µM (Aorta [2]): 27% | Activity [3]: 40% | Activity [4]: 28% | Activity [5]: 75%

EC50 [1]: 35 nM
Structure (SMILES): O=C(Cn1nc2ccccc2n1)NC[C@@H]1CCCN2CCCC[C@H]12
Activity [6]: 98% | Activity [7]: 26% | inhibition at 100 µM (Aorta [8]): 4% | Activity [9]: 34%

EC50 [1]: 74 nM
Structure (SMILES): O=C(Cn1nc2ccc(Cl)cc2n1)NC[C@@H]1CCCN2CCCC[C@H]12
inhibition at 100 µM (Aorta [8]): 26% | Activity [10]: 92% | Activity [9]: 27% | Activity [11]: 28%

EC50 [1]: 17 nM
Structure (SMILES): COc1cc(C(=O)NC[C@@H]2CCCN3CCCC[C@H]23)cc(OC)c1OC
EC50 [12]: 2620 nM | Activity [13]: 79% | inhibition at 100 µM (Aorta [8]): 7% | Activity [14]: 11% | Activity [4]: 56%

EC50 [1]: 340 nM | EC50 [25]: 6890 nM
Structure (SMILES): Cc1cccc(C)c1NCC[C@@H]1CCCN2CCCC[C@H]12
AV conduction time [15]: 59 ms | EC50 [12]: 460 nM | intraventricular conduction time [16]: 19 ms | AV conduction time [17]: 57 ms | Activity (Heart [18]): 136 bpm | Activity [6]: 89% | AV conduction time [19]: 53 ms | Activity [20]: 72% | intraventricular conduction time [21]: 19 ms | inhibition at 50 µM (Aorta [2]): 28% | intraventricular conduction time [22]: 20 ms | AV conduction time [23]: 56 ms | Activity (Heart [24]): 171 bpm | Activity [26]: 175 ms | Activity [27]: 170 ms | intraventricular conduction time [28]: 21 ms | Activity (Heart [29]): 142 bpm | Activity [30]: 154 ms | intraventricular conduction time [31]: 20 ms | Activity [32]: 208% | Activity [33]: 160 ms | Activity (Heart [34]): 163 bpm | Ratio [35]: 3 | Activity [36]: 157 ms | Activity (Heart [37]): 182 bpm | AV conduction time [38]: 58 ms

EC50 [1]: 110 nM | EC50 [25]: 2750 nM
Structure (SMILES): COc1ccc2c(c1)nc(Cc1ccccc1)c(=O)n2C[C@H]1CCCN2CCCC[C@@H]12
Activity [39]: 86% | Activity [40]: 14% | inhibition at 50 µM (Aorta [2]): 18% | Activity [3]: 62%
